Compound activity deposited in PubChem BioAssay by several laboratories.
A selection: hits, their analogues and other compounds. The true share with any hit is near 1.8%.
SENP1 inh – SENP1 (human) catalytic domain inhibition; Q9P0U3; recombinant SENP1 catalytic domain, CyPet-SUMO1-YPet FRET cleavage; inhibition, % at 10 µM; actives 0.21% (n = 360,000); AID 624204;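 active means inhibition at least 30% at 10 µM, raw YFP signal under a set limit, fluorescence ratio 0.5 to 1.5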
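Test system: hSENP1 catalytic domain, recombinant; Amount: 20 pM final SENP1 enzyme; Medium: Tris pH 8 buffer plus EDTA, NaCl, BME, BSA, NP40, catalase; Schedule: 50 min enzyme reaction, room temperature, light-protected; Technique: FRET fluorescence in CFP and YFP emission channels; Controls: no-enzyme wells low, DMSO-plus-enzyme wells high control.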
Rpn11 block – Rpn11 (human) deubiquitinase inhibition | O00487 | human 26S proteasome, Ub4-pepOG fluorescence polarization; 20S core pre-blocked with epoxomicin | calls only at 20 µM | actives 0.59% (n = 360,000);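 active means inhibition at 20 µM, scaled to each plate's controls, above about 33%, limit read from the data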
UBC9 SUMO inh – blocks human SUMOylation mediated by UBC9; AID 2006; HTRF SUMOylation assay, SAE1/SAE2 + UBC9, in vitro; actives 0.36% (n = 290,000); P63279; inhibition, % at 35 µM; in the data active means inhibition above about 50%, passing the limit was not always enough
CSN inh – blocks human CSN-mediated cullin deneddylation; Purified CSN, SCF-Nedd8-OG deneddylation, fluorescence polarization; inhibition, % at 12.5 µM; actives 0.38% (n = 360,000); AID 651999;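 active means pattern-corrected inhibition above about 35%, with an unprinted fluorescence ratio check between 0.5 and 1.5, limit read from the data, passing the limit was not always enough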
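Material: human Csn5 produced in HEK293T cells; Input: enzyme 0.24 nM; Reagent: SCFSkp2-Nedd8OG substrate at 10 nM final; Dosing: 12.5 µM compound; Incubation: 90 min reaction at room temperature; Detection: fluorescence polarization of the substrate; Evaluation: % inhibition of substrate cleavage by Csn5; Control set: substrate-only high control, full reaction low control.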
TPT1 inh – blocks Candida albicans tRNA 2'-phosphotransferase. recombinant caTPT1, FP RNA substrate dephosphorylation. inhibition, % at 5 µM. actives 0.81% (n = 300,000);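 active means inhibition above the mean of all tested compounds plus 3 SD, set per screening campaign, cut at about 24% in these data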
HNF4A DNA FP – change in binding of human HNF4 alpha to DNA | actives 0.3% (n = 360,000) | HNF4a-FITC DNA binding, fluorescence polarization, 1 h | P41235 | AID 1224865 | activity change, % at 10 µM; in the data active means activity change above about 30%, passing the limit was not always enough
CSN5 deneddyl – Csn5 (human) deneddylation inhibition, single-concentration validation; shares compounds with CSN inh; inhibition, % at 16.6 µM; actives 62% (n = 540); Csn5 deneddylation of SCF-Nedd8OG, fluorescence polarization, 90 min; in the data active means inhibition above about 50%
MMP-2 counter – counter-screen for CSN deneddylation inhibitors: human MMP-2 inhibition | shares compounds with CSN inh | recombinant MMP-2, FRET substrate fluorescence, 60 min | inhibition, % at 16.6 µM | actives 33% (n = 540) | AID 720655;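 active means corrected plate-normalized z-score of 5 or more, or -5 or less, or inhibition of 15% or more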
Thrombin counter – thrombin (bovine) inhibition, counter-screen for CSN hits; shares compounds with CSN inh; bovine thrombin cleavage of Ub4-pepOG, fluorescence polarization; inhibition, % at 16.6 µM; actives 49% (n = 540); AID 720656;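 active means inhibition at or above a set limit, with a fluorescence interference ratio between 0.5 and a set maximum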
Target sequence (P00735 whole entry, looked up): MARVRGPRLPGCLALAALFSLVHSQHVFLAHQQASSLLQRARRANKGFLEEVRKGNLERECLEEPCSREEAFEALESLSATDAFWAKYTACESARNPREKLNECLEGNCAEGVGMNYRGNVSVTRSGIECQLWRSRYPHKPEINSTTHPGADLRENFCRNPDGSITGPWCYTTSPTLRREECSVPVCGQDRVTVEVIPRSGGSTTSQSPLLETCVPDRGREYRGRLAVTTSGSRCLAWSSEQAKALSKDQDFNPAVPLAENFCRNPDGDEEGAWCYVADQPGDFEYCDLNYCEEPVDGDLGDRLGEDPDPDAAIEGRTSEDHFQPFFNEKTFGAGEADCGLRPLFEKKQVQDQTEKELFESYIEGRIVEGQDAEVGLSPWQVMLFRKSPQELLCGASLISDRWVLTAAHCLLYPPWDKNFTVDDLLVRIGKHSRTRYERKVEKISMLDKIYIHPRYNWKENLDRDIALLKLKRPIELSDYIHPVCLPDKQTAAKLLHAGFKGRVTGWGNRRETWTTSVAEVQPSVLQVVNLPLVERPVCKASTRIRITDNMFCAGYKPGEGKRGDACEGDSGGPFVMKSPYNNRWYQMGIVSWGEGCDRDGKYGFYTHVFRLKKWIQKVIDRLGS
HNF4a DNA conf – change in binding of human HNF4 alpha to DNA, retest. AID 1224897. HNF4A-FITC DNA binding, fluorescence polarization, 1 h. actives 99% (n = 210). activity change, % at 12.5 µM. shares compounds with HNF4A DNA FP; call rule not given here
Large screens that a line does not name were inactive (follow-up assays come after a bar, where shown); ! = not active in a repeat.

CN1C(=O)/C(=C/C=C2\SCCN2C)N(C)C1=S	HNF4A DNA FP 119 (not shown: Rpn11 block, TPT1 inh) | HNF4a DNA conf 143
CCN1CCN(Cc2ccc(NC(=O)c3ccc(C)c(NC(=O)c4c[nH]c5cc(C(F)(F)F)ccc5c4=O)c3)cc2C(F)(F)F)CC1	CSN inh 78!, HNF4A DNA FP 55 | CSN5 deneddyl 90 | MMP-2 counter inactive | Thrombin counter inactive
Nc1cccc2c1C(=O)N(C(=O)/C=C/c1cccc(Br)c1)C2=O	CSN inh 41 (no result: TPT1 inh) | CSN5 deneddyl 68 | MMP-2 counter inactive | Thrombin counter 46
COc1ccc(Cn2c(-c3ccc(OC)cc3)nc3c(c(=O)c4ccccc4n3C)c2=O)cc1	none (no result: SENP1 inh, Rpn11 block, CSN inh, HNF4A DNA FP)
O=C(CCN1C(=O)/C(=C/c2ccco2)SC1=S)Nc1ccc(O)cc1C(=O)O	CSN inh 43 (no result: TPT1 inh) | CSN5 deneddyl 77 | MMP-2 counter inactive | Thrombin counter inactive
O=[N+]([O-])c1ccccc1S(=O)(=O)Nc1ncccn1	none
O=C(N/N=C/c1cccnc1)c1cccc(NC(=O)c2ccc(Cl)cc2)c1	Rpn11 block active, CSN inh 110, HNF4A DNA FP 90 | HNF4a DNA conf 173
CCCCOc1ccc(C(=O)Nc2ccc(OCC(=O)N3CCOCC3)cc2)cc1	none
C/C(=N\NC(=O)Cc1ccccc1Cl)c1cccnc1	none
Cc1ccc(S(=O)(=O)N2c3ccccc3CC2C)cc1 (stereo not given)	none
CC/C(=C\c1oc2cc3ccccc3cc2[n+]1CC)Nc1ccccc1	HNF4A DNA FP 51 | HNF4a DNA conf 88
O=C1CC(c2ccco2)CC(O)=C1C=Nc1cc(Cl)ccc1Cl (stereo not given)	none
O=C(N/N=C/c1ccc(-c2ccc([N+](=O)[O-])cc2)o1)[C@H]1C[C@@H]1c1ccccc1	HNF4A DNA FP 65 (not shown: Rpn11 block) | HNF4a DNA conf 74
O=C(Cn1cc(/C=N/NC(=O)c2cccc3ccccc23)c2ccccc21)Nc1ccc(F)cc1	HNF4A DNA FP 46 (not shown: Rpn11 block) | HNF4a DNA conf 90
Cc1nnn(-c2nonc2N)c1C(=O)N/N=C/c1ccccc1O	CSN inh 44 | CSN5 deneddyl inactive | MMP-2 counter 23 | Thrombin counter inactive
Cc1ccc(NC(=O)Nc2ccc3c(c2)N(C)C(=O)CS3)nc1	none
Cc1cc2c(SCC(=O)Nc3cccc(O)c3)ncnc2s1	CSN inh 36 (no result: UBC9 SUMO inh, TPT1 inh) | CSN5 deneddyl 85 | MMP-2 counter inactive | Thrombin counter inactive
COc1ccc(C2NC(=O)NC(C)=C2C(=O)Nc2cccc(C)c2C)cc1 (stereo not given)	none
O=C(O)CN1C(=O)/C(=C/c2ccc(SCc3ccccc3)o2)SC1=S	CSN inh 87 (not shown: Rpn11 block, UBC9 SUMO inh, TPT1 inh) | CSN5 deneddyl 88 | MMP-2 counter inactive | Thrombin counter 96
O=C(NCc1cc(C(F)(F)F)ccc1Cl)c1cccc2c1C(=O)c1ccc(N3CCC(N4CCCCC4)CC3)cc1S2(=O)=O	CSN inh 82, HNF4A DNA FP 140 (not shown: Rpn11 block, UBC9 SUMO inh, TPT1 inh) | CSN5 deneddyl inactive | MMP-2 counter inactive | Thrombin counter 46
COc1ccccc1NC(=O)Nc1nc(CC(=O)Nc2cccc(F)c2)cs1	none (no result: UBC9 SUMO inh)
O=c1ccc2ccc(O[C@@H]3O[C@H](CO)[C@@H](O)[C@H](O)[C@H]3O)c(O)c2o1	none (no result: UBC9 SUMO inh, TPT1 inh)
O=C(O)CCCN1C(=O)/C(=C\c2ccco2)SC1=S	CSN inh 42 (no result: TPT1 inh) | CSN5 deneddyl 94 | MMP-2 counter 30 | Thrombin counter inactive
CCCNC(=O)C1(C)CCCN(Cc2ccc(C#N)cc2)C1 (stereo not given)	none (no result: UBC9 SUMO inh, TPT1 inh)
COc1cccc(Nc2n[nH]c(=S)s2)c1	none
O=C1CC(=O)N(C2CCCCC2)C(=O)N1c1ccccc1S(=O)(=O)Oc1ccccc1	HNF4A DNA FP 65 (not shown: Rpn11 block, UBC9 SUMO inh, TPT1 inh) | HNF4a DNA conf 41
CC(=O)NN1C(=O)/C(=C/c2ccc(Br)o2)SC1=S	SENP1 inh 43, CSN inh 51, HNF4A DNA FP 60 | CSN5 deneddyl 96 | MMP-2 counter 19 | Thrombin counter 34
O=C(COc1ccc(Cl)cc1Cl)Nc1ccc(C(=O)Nc2ccccc2C(=O)O)cc1	UBC9 SUMO inh 59, CSN inh 52 | CSN5 deneddyl 75 | MMP-2 counter 20 | Thrombin counter inactive
CCS(=O)(=O)N1N=C(c2ccccc2)CC1c1ccc2nccnc2c1 (stereo not given)	HNF4A DNA FP 53 | HNF4a DNA conf 75
O=C(Nc1ccccc1O)c1cc(S(=O)(=O)N2CCOCC2)ccc1Cl	none
Cc1nc(CSc2nsc(/C=C/N(C)C)c2C#N)cs1	CSN inh 45, HNF4A DNA FP 70 (not shown: Rpn11 block, TPT1 inh) | HNF4a DNA conf 62
CCOc1ccc(CNC(=O)C2CCN(c3nnc(C)c4c(C)n(-c5ccc(C)cc5)nc34)CC2)cc1	HNF4A DNA FP 45 (not shown: Rpn11 block) | HNF4a DNA conf 50
O=C(Cn1cc(/C=N/NC(=O)c2ccccc2Br)c2ccccc21)Nc1ccc(F)cc1	none
COc1cc(/C=C2/C(=O)N(C)C(=S)N2C)ccc1OCc1cccc(F)c1	HNF4A DNA FP 36 (not shown: Rpn11 block) | HNF4a DNA conf 50
O=C(O)c1cc(N=Nc2c(O)ccc3ccccc23)cc(C(=O)O)c1	none (no result: TPT1 inh)
CCn1c(CC(=O)Nc2ccccc2)nnc1SCC(=O)NC1=NCCS1	none
Cc1ccc(/C=C2\SC(=S)N(CC3CCCO3)C2=O)o1 (stereo not given)	CSN inh 74 (not shown: Rpn11 block) | CSN5 deneddyl 103 | MMP-2 counter 33 | Thrombin counter 34
CC(C)=CCCC(C)c1cc(C(=O)NCCc2ccc(O)cc2)c(N)s1 (stereo not given)	HNF4A DNA FP 52 (no result: Rpn11 block, UBC9 SUMO inh, TPT1 inh) | HNF4a DNA conf 39
CCOc1cc2nc(-c3ccc(OC)c(OC)c3)nc(NCCCN3CCOCC3)c2cc1OC	none
CCNC(=O)C(=O)NCC(c1ccc2c(c1)OCO2)N1CCOCC1 (stereo not given)	none
COCCNC(=O)c1cc(-c2ccccc2)sc1N	HNF4A DNA FP 55 (no result: Rpn11 block, UBC9 SUMO inh, TPT1 inh) | HNF4a DNA conf 85
